The test system of assay [1] is Rattus norvegicus. In words: Percent inhibition of gastric antisecretory activity in the pylorus-ligated rat at a dose of 100 mg/kg administered intraduodenally. Particulars: Stomach, route intraduodenal. Format: functional. In outline:
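Fasted rats in groups of six, pylorus ligated under ether anaesthesia (Shay method); compound in 1% carboxymethylcellulose, or vehicle alone, given intraduodenally at 100 mg/kg. Stomach removed 7 h after abdominal closure. Gastric juice volume measured, and free acid titrated with 0.1 N NaOH to pH 3.0. Hourly free-acid output per rat expressed as percent inhibition versus vehicle controls.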

In assay [2] the test system is Rattus norvegicus. In words: Antiulcer activity in male Donry rat for 50% inhibition of aspirin induced gastric lesions after intraduodenal administration. In kind it is functional. Particulars: Stomach. In a few lines: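 Aspirin ulcer model. Male Donryu rats of 200–220 g were food-deprived 24 h, ten per group, pylorus-ligated, then dosed intraduodenally. Ten min later they received oral aspirin 100 mg/kg in 1% carboxymethylcellulose. At 7 h the summed lengths of glandular lesions gave the ulcer index (mm). ED50 by Litchfield–Wilcoxon.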

The species named for assay [3] is Rattus norvegicus. In words: animal or person. The note with it: Stomach, intraduodenal.
For assay [4], the species on record is Rattus norvegicus. In words: animal or person. The note with it: Stomach, intraduodenal. This is another data set of the same source.

For 2 compounds, inhibition in vivo and ED50 results are on record in ChEMBL document CHEMBL1122117, “Pyridazinones. 1. Synthesis and antisecretory and antiulcer activities of thio amide derivatives” (1982).

Turning to `O=c1ccc(-c2ccccc2)nn1CC/C(S)=N/CO`, the inhibition in vivo at 100 mg/kg in the assay on Rattus norvegicus [1] came out at 5.1%.

`CN1[C@@H]2CC[C@H]1C[C@@H](OC(=O)C(CO)c1ccccc1)C2.O=S(=O)(O)O` (some centres undefined) [ATROPINE SULFATE]: the ED50 with Rattus norvegicus [2] is 4.5 mg/kg; in the assay listed under Rattus norvegicus [3], 1.1 mg/kg; in the assay listed under Rattus norvegicus [4], 0.9 mg/kg.

For orientation: inhibition in vivo means the change of the read-out against control, counted positive when it falls. What is called ED50 is the midpoint of the dose-response relation. Read a low ED50 as greater potency.
